Consider four compounds from ChEMBL document CHEMBL1177846, “Benzylidene/2-chlorobenzylidene hydrazides: synthesis, antimicrobial activity, QSAR studies and antiviral evaluation” (Eur J Med Chem, 2010).

One assay deals with Felid alphaherpesvirus 1. In words: Antiviral activity against Feline herpesvirus 1 infected in […] cells assessed as inhibition of virus-induced cytopathic effect after 3 days by MTS assay. Format: functional, organism-based. The method, boiled down: (§1)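 Confluent cell monolayers were infected with 100 CCID50 of virus and allowed 2 h adsorption at 37 °C. Virus was then removed and serial compound dilutions were added. Cultures were incubated at 37 °C for 3 days, until CPE was complete in the untreated virus control. EC50 was the concentration giving 50% inhibition of virus-induced CPE, by visual score or by MTS formazan cell viability.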
For orientation: Protection from cytopathic effect is a common read-out in antiviral testing.

For assay [1], the system named is Human alphaherpesvirus 1. The assay is described as follows: Antiviral activity against acyclovir-resistant […] kinase-deficient HSV1 KOS infected in human HEL cells assessed as inhibition of virus-induced cytopathic effect after 3 days by MTS assay. Format: functional, organism-based. A digest of the protocol:
as §1

The test system of another assay is Coxsackievirus B4. The assay is described as follows: Antiviral activity against Coxsackie virus B4 infected in african green monkey Vero cells assessed as inhibition of virus-induced cytopathic effect after 3 days by MTS assay. Format: functional, organism-based. The method, boiled down:
as §1

The test system of a further assay is Sindbis virus. In words: Antiviral activity against Simbidis virus infected in african green monkey Vero cells assessed as inhibition of virus-induced cytopathic effect after 3 days by MTS assay. Format: functional, organism-based. A digest of the protocol: as §1
A further assay deals with Aspergillus niger. In words: Antifungal activity against Aspergillus niger after 7 days by serial dilution method. It counts as functional.
Assay [2] deals with Influenza A virus. In words: Antiviral activity against influenza A virus H1N1 infected in MDCK cells assessed as inhibition of virus-induced cytopathic effect after 3 days by MTS assay. It counts as functional, organism-based. The method, boiled down: as §1
Assay [3] deals with Human alphaherpesvirus 1. In words: Antiviral activity against Herpes simplex virus 1 KOS infected in human HEL cells assessed as inhibition of virus-induced cytopathic effect after 3 days by MTS assay. It counts as functional, organism-based. The method, boiled down:
as §1

For the next assay, the system named is Human alphaherpesvirus 2. In words: Antiviral activity against Herpes simplex virus 2 G infected in human HEL cells assessed as inhibition of virus-induced cytopathic effect after 3 days by MTS assay. Conditions: strain G. Format: functional, organism-based. The method, boiled down:
as §1

The next assay concerns Staphylococcus aureus. The assay is described as follows: Antibacterial activity against Staphylococcus aureus after 24 hrs by serial dilution method. Format: functional.
The test system of the next assay is Influenza B virus. In words: Antiviral activity against influenza B virus infected in MDCK cells assessed as inhibition of virus-induced cytopathic effect after 3 days by MTS assay. It counts as functional, organism-based. The method, boiled down:
as §1

Assay [4] deals with Influenza A virus. In words: Antiviral activity against influenza A virus H3N2 infected in MDCK cells assessed as inhibition of virus-induced cytopathic effect after 3 days by MTS assay. It counts as functional, organism-based. The method, boiled down: as §1
In the next assay the test system is Escherichia coli. The assay is described as follows: Antibacterial activity against Escherichia coli after 24 hrs by serial dilution method. It counts as functional.
The test system of assay [5] is Mammalian orthoreovirus 1. The assay is described as follows: Antiviral activity against Reovirus 1 infected in african green monkey Vero cells assessed as inhibition of virus-induced cytopathic effect after 3 days by MTS assay. Format: functional, organism-based. The method, boiled down: as §1
Another assay deals with Punta Toro virus. In words: Antiviral activity against Punta toro virus infected in african green monkey Vero cells assessed as inhibition of virus-induced cytopathic effect after 3 days by MTS assay. Format: functional, organism-based. A digest of the protocol:
as §1

For a further assay, the system named is Candida albicans. The assay is described as follows: Antifungal activity against Candida albicans after 48 hrs by serial dilution method. Format: functional. The method, boiled down: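 Serial compound dilutions in Sabouraud dextrose broth (tube dilution), incubated 37 °C for 48 h. MIC was read as the lowest concentration with no growth.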
The next assay concerns Vaccinia virus. In words: Antiviral activity against Vaccinia virus infected in human HEL cells assessed as inhibition of virus-induced cytopathic effect after 3 days by MTS assay. Format: functional, organism-based. Conditions: Orthopoxvirus vaccinia. A digest of the protocol:
as §1

The next assay relates to Feline coronavirus. In words: Antiviral activity against Feline caronavirus infected in […] cells assessed as inhibition of virus-induced cytopathic effect after 3 days by MTS assay. Format: functional, organism-based. The method, boiled down: as §1
The test system of another assay is Human respirovirus 3. In words: Antiviral activity against Parainfluenza 3 virus infected in african green monkey Vero cells assessed as inhibition of virus-induced cytopathic effect after 3 days by MTS assay. Format: functional, organism-based. The method, boiled down:
as §1

The test system of assay [6] is Vesicular stomatitis virus. The assay is described as follows: Antiviral activity against VSV infected in human HEL cells assessed as inhibition of virus-induced cytopathic effect after 3 days by MTS assay. Format: functional, organism-based. The method, boiled down: as §1
The subject of a further assay is Bacillus subtilis. In words: Antibacterial activity against Bacillus subtilis after 24 hrs by serial dilution method. It counts as functional.

The source made the active and inactive calls. The calls are words filed in the database; no cut-off is given here.

With `CCCCCCCCCCCCCCCC(=O)N/N=C/c1ccccc1Cl`, the inhibition entry in the assay on Felid alphaherpesvirus 1, in the assay with Human alphaherpesvirus 1 [1], in the assay on Coxsackievirus B4, with Sindbis virus, in the assay on Influenza A virus [2] and with Human alphaherpesvirus 1 [3] was “inactive” in each case. For the same compound, the inhibition result (with Human alphaherpesvirus 2; with Influenza B virus; in the assay on Influenza A virus [4]; in assay [5]; with Punta Toro virus; in the assay with Vaccinia virus) was “inactive” in each case. Also, the inhibition entry (in the assay with Feline coronavirus; in the assay on Human respirovirus 3; in [6]) was “inactive” each time. The “-logMIC” value is 1.27 in the assay on Aspergillus niger, 1.5 in the assay on Staphylococcus aureus, 2.1 in the assay on Candida albicans and 1.49 in the assay with Bacillus subtilis. Also, the MFC in the assay on Aspergillus niger and against Candida albicans was more than 0.127 uM/ml throughout. For the same compound, the figures for the MBC with Staphylococcus aureus, against Escherichia coli and in the assay on Bacillus subtilis were more than 0.127 uM/ml, 0.031 uM/ml and 0.031 uM/ml, respectively.
With `CCCCCCCCCCCCCC(=O)N/N=C/c1ccccc1`, the inhibition entry in the assay on Felid alphaherpesvirus 1, with Human alphaherpesvirus 1 [1], in the assay with Coxsackievirus B4, in the assay with Sindbis virus, in the assay on Influenza A virus [2] and in the assay with Human alphaherpesvirus 1 [3] was “inactive” throughout. Further, the inhibition result (with Human alphaherpesvirus 2; in the assay on Influenza B virus; with Influenza A virus [4]; in assay [5]; with Punta Toro virus; in the assay with Vaccinia virus) was “inactive” throughout. The inhibition result (in the assay with Feline coronavirus; in the assay with Human respirovirus 3; in [6]) was “inactive” in each case. Besides, the “-logMIC” value with Aspergillus niger came out at 1.24. The MFC in the assay on Aspergillus niger and against Candida albicans was more than 0.152 uM/ml each time. Besides, the MBC against Staphylococcus aureus, in the assay on Escherichia coli and in the assay with Bacillus subtilis was more than 0.152 uM/ml each time.
Consider `CCCCCCCCCCCCCCCCCC(=O)N/N=C/c1ccccc1`, for which the inhibition result with Felid alphaherpesvirus 1, in the assay with Human alphaherpesvirus 1 [1], in the assay on Coxsackievirus B4, in the assay on Sindbis virus, in the assay with Influenza A virus [2] and in the assay on Human alphaherpesvirus 1 [3] was “inactive” in each case. Moreover, the inhibition result (in the assay on Human alphaherpesvirus 2; in the assay with Influenza B virus; in the assay on Influenza A virus [4]; in assay [5]; in the assay on Punta Toro virus; in the assay on Vaccinia virus) was “inactive” each time. Also, the inhibition result (in the assay on Feline coronavirus; with Human respirovirus 3; in assay [6]) was “inactive” in each case. Besides, the “-logMIC” value in the assay on Aspergillus niger stood at 1.2; in the assay with Escherichia coli, 1.79; in the assay with Candida albicans, 2.09; in the assay on Bacillus subtilis it was 1.49. Also, the MFC in the assay on Aspergillus niger was 0.03 uM/ml; with Candida albicans, less than 0.129 uM/ml. Further, the MBC in the assay with Staphylococcus aureus was 0.129 uM/ml; against Escherichia coli, 0.064 uM/ml; in the assay on Bacillus subtilis, less than 0.129 uM/ml.
For the compound `OC(Cn1cncn1)(Cn1cncn1)c1ccc(F)cc1F` [FLUCONAZOLE], in the assay on Aspergillus niger, the “-logMIC” value is on record as 2.64.
